HSV augment: increases HSV replication in cells. HSV replication augmentation in cells, fold increase. maximum fold increase. hit rate 0.005% among 220,000; in the data active means maximum fold increase above about 1.5; inconclusive means no clear call, values can overlap the other calls; tested in PC3 cells
INS promoter inh: TRM-6 insulin promoter activity inhibition. TRM-6 cells (human fetal islet line), insulin promoter-eGFP reporter, imaging; reporter expression induced with tamoxifen. inhibition, % at 2 µM. hit rate 0.9% among 130,000. AID 1273;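 active means inhibition above the mean plus 3 SD, with well images judged a real hit on visual review, cut at about 60% in these data, passing the limit was not always enough; inconclusive means inhibition over the cutoff but images rejected on review; inactive means inhibition not above the cutoff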
ROMK mod: human ROMK K+ channel modulation, primary screen. Tet-inducible ROMK, thallium flux fluorescence; actives lie on both sides. B-score at 10 µM. hit rate 2% among 130,000;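 active means signal ratio slope over the read window, or its plate-corrected B-score, at least 3 SD from the plate mean, either direction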;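 further: B-score of the F/F0 ratio slope over 7 to 12 s after thallium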
Target sequence (P48048 whole entry, looked up): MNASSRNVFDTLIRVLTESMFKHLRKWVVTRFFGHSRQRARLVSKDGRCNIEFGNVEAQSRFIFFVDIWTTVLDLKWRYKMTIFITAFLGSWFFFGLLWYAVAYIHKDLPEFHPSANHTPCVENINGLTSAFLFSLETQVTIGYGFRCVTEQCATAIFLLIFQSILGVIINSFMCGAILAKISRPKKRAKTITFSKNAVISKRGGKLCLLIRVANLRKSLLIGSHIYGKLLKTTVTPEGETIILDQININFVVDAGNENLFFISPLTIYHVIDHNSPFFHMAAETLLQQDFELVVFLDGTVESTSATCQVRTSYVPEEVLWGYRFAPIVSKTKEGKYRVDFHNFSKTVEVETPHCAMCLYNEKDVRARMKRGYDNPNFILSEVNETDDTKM
MT stabilizer: stabilizes microtubules in HeLa cells. HeLa tubulin immunostaining HCS, 24 h; share of cells brighter than vehicle mean+2SD. % tubulin-high responders, % at 10 µM. hit rate 0.83% among 200,000. AID 2205;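 active means plate Z-score above 3 for both tubulin-high and condensed-nucleus cell shares, with cell loss under 80%, at 10 µM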;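 further: anti alpha tubulin signal scored within the nucleus-defined area of each cell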
b-catenin transl: modulators of beta-catenin nuclear translocation; HeLa beta-catenin nuclear translocation, immunofluorescence imaging; nuclear translocation activity, % at 5 µM; hit rate 0.3% among 190,000;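 active means nuclear translocation activity above 50% at 5 µM, with a well cell count of 50 or more; inconclusive means wells under 50 cells across six images, flagged as toxic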;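 further: per-cell ratio of nuclear to cytoplasmic median beta-catenin stain intensity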
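Test system: human HeLa cell line; Doses: 5 µM primary, 0.02–20 µM confirmation; Incubation: 24 h compound exposure, 37°C; Detection: beta-catenin immunofluorescence imaging with DAPI; Read-out: beta-catenin nuclear/cytoplasmic ratio, % activation.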
ROMK retest: confirmation of human ROMK potassium channel modulators; ROMK thallium flux, fluorescence ratio; hits give low values; hit rate 54% among 3,000; normalized thallium flux (F/F0 slope) at 10 µM; shares compounds with ROMK mod;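 active means Flux at 10 µM at least 3 SD below or above vehicle control mean in one or both replicates; inconclusive means no clear call, values can overlap the other calls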
Numbers stand for hits; – = inactive; ? = inconclusive; · = no result given. A selection: hits, their analogues and other compounds. The true share with any hit is near 2.4%.

SMILES	HSV augment	INS promoter inh	ROMK mod	MT stabilizer	b-catenin transl	ROMK retest
Cc1ccc(NCc2nnc(SCC(=O)NCc3ccco3)n2CC2CCCO2)c(C)c1 (stereo unspecified)	–	·	–	–	–	·
COc1ccc(C2CC(=O)Oc3c(C(CCN4CCCC(C)C4)c4ccc(N(C)C)cc4)c(OC)cc(OC)c32)cc1 (stereo unspecified)	–	·	·	·	–	0.059
Nc1c(C(=O)N/N=C/c2ccc(OCc3ccccc3)cc2)cnn1-c1ccccc1	–	·	-13	·	–	–
O=[N+]([O-])c1cc(Cl)cc2c1nc(NCCO)c1ccccc12	–	·	·	·	–	·
C=CC[n+]1c(-c2ccc(Cl)cc2Cl)csc1Nc1ccc(NC(C)=O)cc1	–	·	2.5	–	–	–
COc1cccc(-c2csc(N3CCN(C(=S)Nc4ccccc4C)CC3)n2)c1	–	–	–	–	–	·
CCCN(CCC)C(=O)c1cc2c(=O)[nH]c3ccc(C)cc3c2s1	–	–	-4.2	–	–	–
COc1ccc(CCn2c(NN)nc3c2c(=O)[nH]c(=O)n3C)cc1	–	·	4.8	·	–	?
CCCCOc1ccc(C2CC(=O)NC2=O)cc1 (stereo unspecified)	–	–	–	–	–	·
COc1cc(C)ccc1OCCOCCOc1ccccc1[N+](=O)[O-]	–	–	·	–	–	·
CCC(C)NC(=O)CC(c1ccccc1)c1cc(C)ccc1O (stereo unspecified)	–	·	–	–	–	·
CC1(C)NC(=O)N(CCCCOc2ccc(Cl)cc2C=O)C1=O	–	·	3.9	–	–	–
CN(Cc1ccccc1)C(=S)Nc1ccc2nc3n(c(=O)c2c1)CCCCC3	–	·	–	–	–	·
CC(C)(C)NC(=S)N/N=C\c1ccc(-c2ccc([N+](=O)[O-])cc2)o1	–	·	-3.5	·	–	0.0476
COC(=O)c1c(NC(C)=O)sc2c1CCCC2	–	–	·	–	–	·
COc1ccc(CNCCC(c2ccccc2)c2ccc3c(c2)OCO3)cc1 (stereo unspecified)	·	–	·	–	·	0.0534
Cc1ccc(S(=O)(=O)/N=C2/NC(=O)/C(=C/c3ccccc3)S2)cc1	–	–	-4.58	–	–	0.0512
CC(C)CCNC(=O)C(c1ccc(O)cc1)N(Cc1cccs1)C(=O)C1COc2ccccc2O1 (stereo unspecified)	–	–	-2.8	–	–	0.061
COc1ccccc1CNC(=O)CSCc1cnn(-c2ccccc2)c1-n1cccc1	–	–	·	–	·	·
O=C(/C=C/c1cccnc1)c1ccc(NC(=O)c2cccc(Br)c2)cc1	–	–	–	–	–	·
Cc1ccc(C)[n+](CC(=O)N2CCCCC2)c1	–	·	–	–	–	·
C=CCOc1ccc(C=Nc2cccc(Cl)c2)c(O)c1	–	–	-2.9	–	–	–
COc1ccccc1NC(=O)NC1(C(=O)N2CCC(O)CC2)CCCCC1	–	–	-5	–	–	·
Cc1nnc(N/N=C/c2ccc(-c3ccccc3F)o2)n1N	–	–	-2.5	–	–	0.059
COc1ccc(C(=O)Cn2nc(CNc3ccc(Br)cc3)[n+]3c2CCCCC3)cc1	–	·	–	–	–	·
SMILES	HSV augment	INS promoter inh	ROMK mod	MT stabilizer	b-catenin transl	ROMK retest
Cc1ccc(OCC(O)CN2CCN(CC(O)COC(C)C)CC2)c(C(C)(C)C)c1 (stereo unspecified)	–	–	-3.73	–	–	0.0618
C#CCOCCOCCOCCNc1nc(N2CCN(C(=O)[C@H]([C@@H](C)O)n3cc(CCCCN)nn3)CC2)nc(N2CCN(C(=O)[C@H](Cc3ccc(O)cc3)n3cc(CCO)nn3)CC2)n1	–	–	2	–	·	–
COc1cc(/C=N/NS(=O)(=O)c2ccc(C)c([N+](=O)[O-])c2)ccc1O	–	·	–	–	–	·
COC(=O)c1ccc(-c2nc3ccccc3o2)cc1	·	·	·	·	–	·
N#C/C(=C\c1cn(-c2ccccc2)nc1-c1cc2ccccc2o1)c1nc2ccccc2[nH]1	–	–	-3.5	–	–	0.048
COc1ccc2nc(C)cc(C(=O)O)c2c1	–	·	·	–	–	·
CC(=O)Nc1cccc(-n2nnc(SCC(=O)N(C)c3ccccc3)n2)c1	–	·	·	·	–	·
O=S(=O)(/N=C(/Nc1cccc2ccccc12)c1ccccc1)c1cccs1	–	–	·	–	–	0.06
CC(C)(C)C(=O)Cn1c(=N)n(Cc2ccccc2Cl)c2ccccc21	–	–	–	–	·	·
Cc1ccc(CSc2nnc(-c3cccnc3)n2N)cc1	–	–	·	–	–	·
COc1ccc(CNCc2ccco2)cc1OCc1ccccc1	–	–	·	–	–	·
CCCn1c(=O)c(Br)cn(-c2ccccc2C)c1=O	–	·	–	·	–	·
CCC(O)(CC)C(=O)N/N=C/c1cc(Br)cc(Br)c1O	–	·	·	·	–	·
Cc1cccc(OCCCN2CCCCCC2)c1	–	–	3.2	–	·	–
CCC(=O)NC(c1ccc(OC)cc1)c1cc(Cl)c2cccnc2c1O (stereo unspecified)	–	·	–	–	–	·
CCC(=O)NC(c1ccc(N(C)C)cc1)c1c(O)ccc2ccccc12 (stereo unspecified)	–	·	–	–	–	·
CCN(CC)C(=O)CSC1=C(C#N)C(c2cccs2)C=C(C)N1 (stereo unspecified)	–	·	–	–	–	·
c1nnc(NC2=NCCC2)s1	–	–	1.55	–	·	–
Cc1ccc2cc(CN(Cc3ccc(F)cc3)Cc3nnnn3C3CCCC3)c(=O)[nH]c2c1	–	–	–	–	–	·
Cc1ccc(-c2nc3cc(N)ccc3o2)cc1	·	–	·	–	–	·
Cc1cccc(N(C(=O)c2csnn2)C(C(=O)NC(C)(C)C)c2cccnc2)c1 (stereo unspecified)	–	–	2.2	–	–	–
CC(C)c1[nH]nc2c1C(c1cccs1)C(C#N)=C(N)O2 (stereo unspecified)	–	–	-5.7	–	–	0.058
Cc1cccc(NS(=O)(=O)c2ccc3[nH]c(=O)cc(C(=O)OC(C)C(=O)Nc4ccc([N+](=O)[O-])cc4)c3c2)c1 (stereo unspecified)	–	·	-3.1	–	–	?
CCOCCCNC(=O)Cc1ccc(OC)c(OC)c1	–	–	·	–	·	–
CCc1ccc(S(=O)(=O)NCCc2csc(-c3ccccc3)n2)s1	–	–	-3.4	–	–	–
SMILES	HSV augment	INS promoter inh	ROMK mod	MT stabilizer	b-catenin transl	ROMK retest
O=c1c2ccccc2nc2n1C(CSCc1ccc(Cl)cc1)CS2 (stereo unspecified)	–	–	·	–	–	0.066
CCCCC(=O)N/N=C/c1ccc(-c2ccc([N+](=O)[O-])cc2)o1	–	–	–	–	–	·
Cc1cc(N2C(=O)C3CC=CC(C)C3C2=O)no1 (stereo unspecified)	–	–	–	–	·	·
COc1cc(/C=C(\C#N)C(N)=O)ccc1OS(=O)(=O)c1ccc(C)cc1	–	–	·	–	–	0.041
CCN(CC)c1ccc(/C=C2\C(=O)N(c3nnc(C)c(=O)[nH]3)N=C2C)cc1	–	·	·	·	–	0.029
O=c1c(-n2cncn2)c[nH]n1-c1cccc(Cl)n1	–	91.7	–	–	–	·
COc1ccc2oc(C(=O)OCC(=O)NCCN3C(=O)CSC3=O)c(C)c2c1	–	·	·	–	–	·
COc1ccc(/C=C/C2=Nc3ccccc3NC(C)(C)C2)cc1OC	–	·	-7.8	·	–	0.043
